# Key:
# Format in all cases: functional
# SN12C = assay: Cytotoxicity against human SN12C cells after 2 days by sulforhodamine B assay; conditions: 48 h
# Procedure, shortened: (§1)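 NCI60 multi-dose screen, 59 human tumour lines available. Cells exposed to compound across a 5-log mol/L concentration range for 2 days, then fixed and stained with sulphorhodamine B, optical density read. Growth inhibition calculated against time-zero control and untreated cells. GI50 derived from the dose series, average of two replicates.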
# UACC-62 = assay: Cytotoxicity against human UACC62 cells after 2 days by sulforhodamine B assay; conditions: UACC-62, 48 h
# Procedure, shortened: (§2)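 NCI DTP NCI60 multi-dose screen (59 human tumour lines available). Cells exposed to compound over a 5-log mol/L concentration range for 2 days, then fixed and stained with sulphorhodamine B, with optical density read. Growth inhibition calculated relative to time-zero cells and untreated cells, giving GI50 (half-maximal growth inhibition concentration). Average of two replicates.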
# MDA-MB-435 = assay: Cytotoxicity against human MDA-MB-435 cells after 2 days by sulforhodamine B assay; conditions: MDA-MB-435, 48 h; procedure, shortened: as §1
# U-251 = assay: Cytotoxicity against human U251 cells after 2 days by sulforhodamine B assay; conditions: U-251, 48 h; procedure, shortened: as §2
# [1] = Cytotoxicity against human NCI-ADR-RES cells after 2 days by sulforhodamine B assay; conditions: 48 h; procedure, shortened: as §1
# HCT-15 = assay: Cytotoxicity against human HCT15 cells after 2 days by sulforhodamine B assay; conditions: HCT-15, 48 h; procedure, shortened: as §1
# MCF7 = assay: Cytotoxicity against human MCF7 cells after 2 days by sulforhodamine B assay; conditions: MCF7, 48 h; procedure, shortened: as §1
# CAKI-1 = assay: Cytotoxicity against human CAKI-1 cells after 2 days by sulforhodamine B assay; conditions: CAKI-1, 48 h; procedure, shortened: as §1
# HOP-92 = assay: Cytotoxicity against human HOP92 cells after 2 days by sulforhodamine B assay; conditions: HOP-92, 48 h; procedure, shortened: as §1
# SK-MEL-2 = assay: Cytotoxicity against human SK-MEL-2 cells after 2 days by sulforhodamine B assay; conditions: SK-MEL-2, 48 h; procedure, shortened: as §1
# SK-OV-3 = assay: Cytotoxicity against human SKOV3 cells after 2 days by sulforhodamine B assay; conditions: SK-OV-3, 48 h; procedure, shortened: as §1
# UACC-257 = assay: Cytotoxicity against human UACC257 cells after 2 days by sulforhodamine B assay; conditions: UACC-257, 48 h; procedure, shortened: as §2
# K562 = assay: Cytotoxicity against human K562 cells after 2 days by sulforhodamine B assay; conditions: K562, 48 h; procedure, shortened: as §1
# ACHN = assay: Cytotoxicity against human ACHN cells after 2 days by sulforhodamine B assay; conditions: 48 h; procedure, shortened: as §1
# PC-3 = assay: Cytotoxicity against human PC3 cells after 2 days by sulforhodamine B assay; conditions: PC-3, 48 h; procedure, shortened: as §1
# HCT-116 = assay: Cytotoxicity against human HCT116 cells after 2 days by sulforhodamine B assay; conditions: HCT-116, 48 h; procedure, shortened: as §1
# NCI-H522 = assay: Cytotoxicity against human NCI-H522 cells after 2 days by sulforhodamine B assay; conditions: NCI-H522, 48 h; procedure, shortened: as §1
# SNB-19 = assay: Cytotoxicity against human SNB19 cells after 2 days by sulforhodamine B assay; conditions: SNB-19, 48 h; procedure, shortened: as §2
# SW-620 = assay: Cytotoxicity against human SW620 cells after 2 days by sulforhodamine B assay; conditions: SW-620, 48 h; procedure, shortened: as §2
# SF-539 = assay: Cytotoxicity against human SF539 cells after 2 days by sulforhodamine B assay; conditions: SF-539, 48 h; procedure, shortened: as §1
# OVCAR-5 = assay: Cytotoxicity against human OVCAR5 cells after 2 days by sulforhodamine B assay; conditions: OVCAR-5, 48 h; procedure, shortened: as §1
# OVCAR-4 = assay: Cytotoxicity against human OVCAR4 cells after 2 days by sulforhodamine B assay; conditions: OVCAR-4, 48 h; procedure, shortened: as §1
# [2] = Cytotoxicity against human Hs578T cells after 2 days by sulforhodamine B assay; conditions: Hs-578T, 48 h; procedure, shortened: as §1
# NCI-H226 = assay: Cytotoxicity against human NCI-H226 cells after 2 days by sulforhodamine B assay; conditions: NCI-H226, 48 h; procedure, shortened: as §1
# Malme-3M = assay: Cytotoxicity against human MALME-3M cells after 2 days by sulforhodamine B assay; conditions: 48 h; procedure, shortened: as §1
# A549 = assay: Cytotoxicity against human A549/ATCC cells after 2 days by sulforhodamine B assay; conditions: A549, 48 h; procedure, shortened: as §1
# NCI-H23 = assay: Cytotoxicity against human NCI-H23 cells after 2 days by sulforhodamine B assay; conditions: NCI-H23, 48 h; procedure, shortened: as §1
# RXF 393 = assay: Cytotoxicity against human RXF393 cells after 2 days by sulforhodamine B assay; conditions: RXF 393, 48 h; procedure, shortened: as §1
# IGROV-1 = assay: Cytotoxicity against human IGROV1 cells after 2 days by sulforhodamine B assay; conditions: IGROV-1, 48 h; procedure, shortened: as §1
# [3] = read-out: LC50 (the source's name)
compound,measurement,setting,value
CC/C(=C(/c1ccc(OCCN(C)C)cc1)c1ccc(OC(=O)CCC(=O)C2=C(C)/C(=C/c3[nH]c(-c4ccc[nH]4)cc3OC)N=C2C)cc1)c1ccccc1,GI50,SN12C,3.09 µM
same,TGI,SN12C,19.1 µM
same,CC50,SN12C; [3],66.6 µM
same,GI50,UACC-62,1.81 µM
same,TGI,UACC-62,3.78 µM
same,CC50,UACC-62; [3],7.88 µM
same,GI50,MDA-MB-435,2.55 µM
same,TGI,MDA-MB-435,10.3 µM
same,CC50,MDA-MB-435; [3],50.5 µM
same,GI50,U-251,1.52 µM
same,LC50,U-251,33.2 µM
same,TGI,U-251,7.17 µM
same,GI50,[1],3.63 µM
same,TGI,[1],16.1 µM
same,CC50,[1]; [3],74.5 µM
same,GI50,HCT-15,0.93 µM
same,LC50,HCT-15,> 100 µM
same,TGI,HCT-15,4.58 µM
same,GI50,MCF7,0.03 µM
same,LC50 (concentration giving 50% net cell kill),MCF7,39.9 µM
same,TGI,MCF7,2.81 µM
same,GI50,CAKI-1,2.69 µM
same,LC50 (concentration killing 50% of the cells present at time zero),CAKI-1,58.3 µM
same,TGI,CAKI-1,16.1 µM
same,GI50,HOP-92,0.76 µM
same,TGI,HOP-92,4.12 µM
same,CC50,HOP-92; [3],26.4 µM
same,GI50,SK-MEL-2,2.45 µM
same,LC50,SK-MEL-2,25.3 µM
same,TGI,SK-MEL-2,6.42 µM
same,GI50,SK-OV-3,7.17 µM
same,LC50 (concentration killing 50% of starting cells),SK-OV-3,> 100 µM
same,TGI,SK-OV-3,30.1 µM
same,GI50,UACC-257,3.39 µM
same,TGI,UACC-257,14.8 µM
same,CC50,UACC-257; [3],79.7 µM
same,GI50,K562,2.39 µM
same,LC50 (concentration killing 50% of cells),K562,> 100 µM
same,TGI,K562,6.4 µM
same,GI50,ACHN,2.61 µM
same,LC50 (concentration killing 50% of cells),ACHN,> 100 µM
same,TGI,ACHN,17.1 µM
same,GI50,PC-3,1.78 µM
same,LC50 (concentration killing 50% of cells),PC-3,51.1 µM
same,TGI,PC-3,17.2 µM
same,GI50,HCT-116,0.82 µM
same,LC50 (concentration killing 50% of cells vs time zero),HCT-116,> 100 µM
same,TGI,HCT-116,3.28 µM
same,GI50,NCI-H522,1.95 µM
same,LC50,NCI-H522,28 µM
same,TGI,NCI-H522,5.89 µM
same,GI50,SNB-19,5.49 µM
same,TGI,SNB-19,21.9 µM
same,CC50,SNB-19; [3],65.9 µM
same,GI50,SW-620,0.76 µM
same,LC50 (concentration killing 50% of cells),SW-620,> 100 µM
same,TGI,SW-620,2.6 µM
same,GI50,SF-539,2.62 µM
same,LC50,SF-539,40.3 µM
same,TGI,SF-539,9.55 µM
same,GI50,OVCAR-5,6.99 µM
same,LC50,OVCAR-5,53.1 µM
same,TGI,OVCAR-5,22 µM
same,GI50,OVCAR-4,1.5 µM
same,LC50 (concentration killing 50% of cells),OVCAR-4,61.5 µM
same,TGI,OVCAR-4,14.8 µM
same,GI50,[2],1.15 µM
same,TGI,[2],4.68 µM
same,CC50,[2]; [3],64.6 µM
same,GI50,NCI-H226,6.53 µM
same,LC50,NCI-H226,> 100 µM
same,TGI,NCI-H226,25.2 µM
same,GI50,Malme-3M,2.73 µM
same,LC50,Malme-3M,78.4 µM
same,TGI,Malme-3M,6.53 µM
same,GI50,A549,2.66 µM
same,LC50 (concentration giving 50% net cell kill),A549,55.9 µM
same,TGI,A549,10.6 µM
same,GI50,NCI-H23,4.03 µM
same,LC50 (concentration killing 50% of cells),NCI-H23,70 µM
same,TGI,NCI-H23,18.7 µM
same,GI50,RXF 393,2.35 µM
same,LC50 (concentration killing 50% of cells),RXF 393,73.3 µM
same,TGI,RXF 393,13 µM
same,GI50,IGROV-1,3.66 µM
same,LC50,IGROV-1,> 100 µM
same,TGI,IGROV-1,15.3 µM
